26 compounds from ChEMBL document CHEMBL1127795, “Small-molecule immunostimulants. Synthesis and activity of 7,8-disubstituted guanosines and structurally related compounds” (1994) can be followed below.

Experiment [1] is filed under the species Mus musculus. Nature of the experiment: Percent of maximum response was tested to augment the antibody response of B cells to sheep red blood cell challenge. The format is functional. The method, boiled down:
(§1)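 CBA/CaJ spleen cells depleted of T cells with anti-T cell monoclonal antibody (1:1000, 30 min, 4 °C) then complement (37 °C, 45 min). Cultured ± 0.1% SRBC antigen in serum-containing medium with compound from zero to 10⁻³ M for 4 d. Plaque-forming cells counted in agarose with guinea pig complement. ED50 and maximal response relative to a concurrent standard.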

The species entered for experiment [2] is Mus musculus. Nature of the experiment: Augment antibody response of B cells to sheep red blood cell (SRBC) challenge (adjuvanticity). The format is functional. Particulars: read-out: ED50 (the source's name). The method, boiled down:
as §1

Experiment [3] concerns YAC-1. The experiment is described as follows: Percent of maximum response was tested for its ability to stimulate the natural killer response in murine in vitro cell assays. Format: functional, Mus musculus.
Experiment [4] relates to YAC-1. Nature of the experiment: Stimulation of natural killer (NK) response in Yac-1 cell line (mouse, lymphoma); Neg indicates a response lower than vehicle control. Format: functional, cell-based.
The species named for experiment [5] is Mus musculus. The experiment is described as follows: Ability to act as B-cell mitogens. Format: functional. Particulars: read-out: ED50 (the source's name). The method, boiled down: (§2)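 CBA/CaJ mouse spleen cells (1 × 10⁵/0.2 mL) exposed to graded compound concentrations, dissolved in water or DMSO and diluted in medium, for 24 h. [³H]thymidine then added for a further 24 h; incorporation by scintillation counting. ED50 and maximal response expressed relative to a concurrently run standard (loxoribine in most cases).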

Experiment [6] relates to YAC-1. The experiment is described as follows: Stimulation of natural killer (NK) response in Yac-1 cell line (mouse, lymphoma). The format is functional. Particulars: read-out: ED50 (the source's name).
The species named for experiment [7] is Mus musculus. Nature of the experiment: Percent of maximum response was tested for its ability to act as B-cell mitogens (mitogenicity). The format is functional. The procedure, abridged: as §2
The species entered for experiment [8] is Mus musculus. The experiment is described as follows: Tested to augment the antibody response of B cells to sheep red blood cell (SRBC) challenge (adjuvanticity); Neg indicates a response lower than vehicle control. Format: functional, cell-based. The procedure, abridged:
as §1

`C=CCn1c(=O)n(C2OC(CO[Si](C)(C)C(C)(C)C)[C@@H](O)[C@H]2O)c2nc(N)nc(O)c21` (stereo partly drawn): the Max response in experiment [1] is 5%; in experiment [3] it was 6%. Moreover, the EC50 in experiment [2] was 1 µM. In addition, the ED50 entry in experiment [4] was “Negative”.

For `Nc1nc(O)c2c(n1)n(C1OC(CO)[C@@H](O)[C@H]1O)c(=O)n2Cc1ccc(OCc2ccccc2)cc1` (stereo partly drawn), the results for the Max response in experiment [1] and in experiment [3] were 5% and 6%, respectively. Also, the EC50 in experiment [2] was found to be 8 µM. Also, in experiment [4], the ED50 entry is “Negative”.

`NC(=O)Cn1c(=O)n(C2OC(CO)[C@@H](O)[C@H]2O)c2nc(N)nc(O)c21` (stereo partly drawn): the EC50 came out at 117 µM in experiment [5], 90 µM in experiment [6] and 190 µM in experiment [2]. Moreover, the Max response in experiment [1] amounted to 32%; in experiment [7], 72%; in experiment [3], 42%.

On to `C=CCn1c(=O)n(C2OC(COC(=O)COC)[C@@H](OC(=O)COC)[C@H]2OC(=O)COC)c2nc(NC(=O)COC)nc(O)c21` (stereo partly drawn), for which the EC50 in experiment [5] stood at 819 µM; in experiment [6], 150 µM; in experiment [2], 28 µM. Moreover, the results for the Max response in experiment [1], in experiment [7] and in experiment [3] were 216%, 53% and 60%, respectively.

In turn, `CC1OC(n2c(=O)n(C)c3c(O)nc(N)nc32)[C@H](O)[C@@H]1O` (stereo partly drawn) had a Max response in experiment [1] of 0%. Also, the ED50 result in experiment [8] is “Negative”.

As for `C=CCn1c(=O)n(C2OC(COC(=O)CCC)[C@@H](OC(=O)CCC)[C@H]2OC(=O)CCC)c2nc(NC(=O)CCC)nc(O)c21` (stereo partly drawn), the Max response is 109% in experiment [1] and 12% in experiment [3]. Moreover, in experiment [2], the EC50 came to 53 µM. For the same compound, in experiment [4], the ED50 result is “Negative”.

Compound `C=CCn1c(=O)n(CCc2ccc(OC)c(OC)c2)c2nc(N)nc(O)c21` registered a Max response in experiment [1] of 0%. In addition, the ED50 entry in experiment [8] is “Negative”.

On to `Nc1nc(O)c2nc(S)n(COCCO)c2n1`, for which the Max response in experiment [1] is 0%; in experiment [3], 26%. Also, the EC50 in experiment [6] is 3 µM. The ED50 entry in experiment [8] is “Negative”.

Consider `N#Cc1ccc(Cn2c(=O)n(C3OC(CO)[C@@H](O)[C@H]3O)c3nc(N)nc(O)c32)cc1` (stereo partly drawn), for which the Max response in experiment [1] came to 50%; in experiment [3], 0%. Further, in experiment [2], the EC50 came to 15 µM. For the same compound, the ED50 result in experiment [4] is “Negative”.

With `C=CCn1c(=O)n(C2OC(CO[Si](c3ccccc3)(c3ccccc3)C(C)(C)C)[C@@H](O)[C@H]2O)c2nc(N)nc(O)c21` (stereo partly drawn), the Max response in experiment [1] came to 33%; in experiment [3] it was 15%. The EC50 in experiment [2] was 18 µM. The ED50 result in experiment [4] was “Negative”.

Regarding `C=CCn1c(=S)n(C2OC(COC(C)=O)[C@H]3OC(C)(C)O[C@@H]23)c2nc(N)nc(O)c21` (stereo partly drawn), the EC50 in experiment [5] came out at 50 µM; in experiment [6] it was 30 µM; in experiment [2], 50 µM. Moreover, the Max response came to 141% in experiment [1], 20% in experiment [7] and 30% in experiment [3].

Regarding `C=CCn1c(=O)n([C@@H]2O[C@H](CO)[C@H]3OC(C)(CCC(=O)O)O[C@H]32)c2nc(N)nc(O)c21` (stereo partly drawn), in experiment [3], the Max response was 0%. Further, in experiment [4], the ED50 entry was “Negative”.

`Cn1c(=O)n(C2OC(CO)[C@@H](O)[C@H]2O)c2nc(N)nc(O)c21` (stereo partly drawn): the EC50 in experiment [5] is 120 µM; in experiment [6] it was 56 µM; in experiment [2] it was 10 µM. The results for the Max response in experiment [1], in experiment [7] and in experiment [3] were 99%, 100% and 72%, respectively.

For `N#Cc1cccc(Cn2c(=O)n(C3OC(CO)[C@@H](O)[C@H]3O)c3nc(N)nc(O)c32)c1` (stereo partly drawn), the Max response in experiment [1] came out at 16%; in experiment [3], 11%. The EC50 in experiment [2] worked out at 3 µM. In addition, in experiment [4], the ED50 entry is “Negative”.

With `C=CCn1c(=O)n([C@@H](CO)OC(CO)CO)c2nc(N)nc(O)c21`, the EC50 in experiment [5] came to 37 µM. Also, the Max response in experiment [1] is recorded as 0%; in experiment [7], 6%. Besides, the ED50 result in experiment [8] was “Negative”.

On to `CCCn1c(=O)n(C2OC(COP(=O)([O-])[O-])[C@@H](O)[C@H]2O)c2nc(N)nc(O)c21.[Li+].[Li+]` (stereo partly drawn), for which the EC50 in experiment [5] is 82 µM; in experiment [2], 15 µM. Also, the Max response in experiment [1] came out at 76%; in experiment [7] it was 57%; in experiment [3], 15%. Besides, in experiment [4], the ED50 entry was “Negative”.

As to `C=CCn1c(=S)n(C2OC(CO)[C@@H](O)C(O)[C@H]2O)c2nc(N)nc(O)c21` (stereo partly drawn), the Max response turned out to be 5% in experiment [1] and 3% in experiment [3]. Besides, the EC50 in experiment [2] turned out to be 1 µM. Also, the ED50 entry in experiment [4] is “Negative”.

In the case of `Nc1nc(O)c2nc3n(c2n1)COCCO3`, the Max response in experiment [1] was 0%; in experiment [3], 6%. Further, the ED50 entry in experiment [8] and in experiment [4] was “Negative” in each case.

On to `C=CCn1c(=O)n(CCCCO)c2nc(N)nc(O)c21`, for which the EC50 in experiment [5] came to 52 µM. In addition, the Max response in experiment [1] was 12%; in experiment [7], 16%. Besides, the ED50 entry in experiment [8] was “Negative”.

With `C=CCN1C(=C(C(=O)OCC)C(=O)OCC)N([C@H]2OC(CO)[C@H]3OC(C)(C)O[C@H]32)c2nc(N)nc(O)c21` (stereo partly drawn), in experiment [1], the Max response is 0%. Besides, in experiment [8], the ED50 entry is “Negative”.

For `C=CCn1c(=O)n([C@@H]2O[C@H](CO)[C@H]3OC(=O)O[C@H]32)c2nc(N)nc(O)c21`, the values for the EC50 in experiment [5], in experiment [6] and in experiment [2] were 47 µM, 20 µM and 3 µM, respectively. Also, the Max response is on record as 50% in experiment [1], 97% in experiment [7] and 90% in experiment [3].

Consider `CCCn1c(=O)n(C2CCC(COC(C)=O)O2)c2nc(NC(C)=O)nc(O)c21` (stereo not drawn), for which the EC50 worked out at 80 µM in experiment [5] and 154 µM in experiment [2]. Moreover, the Max response in experiment [1] is on record as 100%; in experiment [7], 11%; in experiment [3], 0%. The ED50 entry in experiment [4] was “Negative”.

On to `CCCn1c(=O)n(C2CCC(CO)O2)c2nc(N)nc(O)c21` (stereo not drawn), for which the EC50 stood at 52 µM in experiment [5], 14 µM in experiment [6] and 6 µM in experiment [2]. In addition, the Max response in experiment [1] worked out at 118%; in experiment [7], 84%; in experiment [3] it was 102%.

For the compound `C=CCn1c(=S)n(COCCO)c2nc(N)nc(O)c21`, the EC50 was 13 µM in experiment [5], 55 µM in experiment [6] and 14 µM in experiment [2]. The Max response is 9% in experiment [1], 7% in experiment [7] and 28% in experiment [3].

With `C=CCn1c(=O)n([C@H]2CO[C@@H](CO)C2)c2nc(N)nc(O)c21`, the EC50 in experiment [5] is 272 µM; in experiment [2], 83 µM. The Max response is recorded as 10% in experiment [1], 16% in experiment [7] and 0% in experiment [3]. For the same compound, in experiment [4], the ED50 entry is “Negative”.

In the case of `C=CCn1c(=S)n([C@@H]2O[C@H](CO)[C@H]3OC(C)(C)O[C@H]32)c2nc(N)nc(O)c21`, the EC50 in experiment [5] stood at 45 µM; in experiment [6] it was 40 µM; in experiment [2], 55 µM. The results for the Max response in experiment [1], in experiment [7] and in experiment [3] were 89%, 9% and 30%, respectively.
